From PubChem BioAssay AID1027 (Sanford-Burnham Center for Chemical Genomics, 2008)
Out of some 200,000 compounds screened, fewer than 10 were called active.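 How the source made its calls: active means luciferase activation factor, scaled between plate controls, of at least 2 with compound at 10 µM; inactive means the rest.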 The list is a sample of the results.

target: Luciferin 4-monooxygenase (Photinus pyralis) (UniProt P08659); experiment: FLuc activators, initial screening, artefact control for FLuc-dependent activation tests, biochemical, ATPlite luminescence (AID 1027); details: ATPlite luciferase biochemical, 10 min, at 10 µM, stronger effect = higher value, 0 = ATP-free wells, 1 = DMSO control
Sequence (P08659 whole entry, looked up): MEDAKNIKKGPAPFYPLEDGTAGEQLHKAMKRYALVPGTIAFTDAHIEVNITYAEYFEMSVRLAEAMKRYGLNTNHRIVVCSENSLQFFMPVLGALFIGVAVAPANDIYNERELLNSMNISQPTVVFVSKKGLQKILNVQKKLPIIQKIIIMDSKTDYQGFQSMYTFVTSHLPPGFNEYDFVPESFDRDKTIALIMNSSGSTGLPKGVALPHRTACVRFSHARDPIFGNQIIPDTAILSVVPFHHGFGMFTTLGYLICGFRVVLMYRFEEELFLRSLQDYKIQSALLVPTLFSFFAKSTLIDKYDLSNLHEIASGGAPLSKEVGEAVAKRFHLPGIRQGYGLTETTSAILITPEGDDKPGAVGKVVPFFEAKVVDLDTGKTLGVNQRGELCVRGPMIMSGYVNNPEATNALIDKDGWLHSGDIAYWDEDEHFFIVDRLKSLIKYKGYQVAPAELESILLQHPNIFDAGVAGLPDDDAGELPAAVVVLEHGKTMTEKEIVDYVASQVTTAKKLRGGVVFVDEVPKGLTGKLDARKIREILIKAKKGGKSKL
Outline: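 Material: Luciferase/luciferin reagent mix; Doses: test compounds dosed from 2 mM stocks in 100% DMSO; Schedule: 10 min incubation after luciferase reagent addition, room temperature; Measured by: luminescence from luciferase reaction; Read-out: luminescence gain marking luciferase activators.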

SMILES | activation factor
CCOc1cccc(OCCCOc2cccc3cccnc23)c1 | 1 (inactive)
S=c1[nH]nc(NCCc2ccccc2)s1 | 0.9 (inactive)
COc1ccc(C(=O)N2CCC(C(=O)Nc3ccc(C)cc3)CC2)cc1 | 1 (inactive)
COc1cccc(/C=C2\SC(=N)N(c3ccc(F)cc3)C2=O)c1 | 1.1 (inactive)
O=[N+]([O-])/C(N=Nc1ccccc1)=N\Nc1ccccc1 | 1.1 (inactive)
COc1ccc(CC(=O)N[C@@H](CCSC)c2nc3ccccc3[nH]2)cc1 | 1.1 (inactive)
O=C(NCc1ccccn1)c1cc(Br)ccc1Cl | 1 (inactive)
CC1CCN(c2ccc(C(=O)Nc3nnc(C4CC4)s3)cc2[N+](=O)[O-])CC1 | 1 (inactive)
Cc1cccc(N2C(=O)CC(SC(N)=Nc3ccccc3)C2=O)c1 (configuration not stated) | 1.1 (inactive)
COc1cc(/C=C/CO)cc(OC)c1O[C@@H]1O[C@H](CO)[C@@H](O)[C@H](O)[C@H]1O | 1 (inactive)
Cc1ccc2[nH]cc(CCCN3C(=O)c4ccccc4C3=O)c2c1 | 1 (inactive)
COc1ccc(NC(=O)C(NC(C)=O)C(=O)NCc2ccccc2Cl)cc1 (configuration not stated) | 1 (inactive)
CC(OC(=O)CCc1nc(=O)c2ccccc2n1C)C(=O)NCc1ccc2c(c1)OCO2 (configuration not stated) | 1.1 (inactive)
CO/N=C(\N)c1ccc([N+](=O)[O-])cc1 | 1.1 (inactive)
Cc1ccc(CCCOC(=O)C[N+]2(C)CCCCC2)cc1 | 1 (inactive)
O=C(Cc1ccccc1)Nc1cccc(C(=O)N/N=C/c2ccco2)c1 | 0.9 (inactive)
Cc1ccc(CSc2nc3[nH]ncc3c(=O)[nH]2)cc1 | 0.6 (inactive)
COc1ccccc1NC(=O)C[n+]1ccccc1 | 1 (inactive)
COc1cc(C(=O)N2C(=O)c3cccc(N)c3C2=O)cc(OC)c1OC | 1 (inactive)
CCOC(=O)C1CCCN(C(=O)c2cccc(S(=O)(=O)N3CCOCC3)c2)C1 (configuration not stated) | 1 (inactive)
COc1cccc(NC(=O)C(Sc2nc3ccccc3c(=O)n2CC(C)C)c2ccccc2)c1 (configuration not stated) | 1 (inactive)
Cc1cs/c(=N\N=C\c2ccc(O)cc2)n1Cc1ccco1 | 1 (inactive)
